Compound activity from PubChem BioAssay.
SR-BI DiI-HDL act – enhances SR-BI lipid uptake from DiI-HDL; CHO ldlA[mSR-BI] cells, DiI-HDL uptake fluorescence, 3 h; 100 = double the neutral-control signal; activation, % at 12.5 µM; AID 504775; 320,000 compounds, 0.096% hits;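 active means mean replicate activation of at least 60% and every replicate at or above 60%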;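 further: 0% = median plate neutral-control signal and 100% = twice that signal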
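Assay system: CHO ldlA[mSR-BI] cells, LDL receptor-null, SR-BI overexpressing; medium: Ham's F12 with 0.5% BSA, HEPES 25 mM, pH 7.4; also added: DiI-HDL 10 µg/mL; timing: 3 h uptake period with compound, 37 °C; signal: DiI fluorescence, bottom read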
GRK2 inh – blocks RNA aptamer binding to human GRK2. AID 488847. P25098. bead flow cytometry, FAM-aptamer displacement from GRK2. 330,000 compounds, 0.59% hits. inhibition of aptamer binding, % at 10 µM;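 active means inhibition of aptamer binding above 40%, roughly 3 SD of noise, on plates passing a quality check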;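 further: median bead fluorescence of bound FAM aptamer so fluorescent compounds give negative values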
Rin1 Abl inh – blocks binding of human Rin1 to Abl. 360,000 compounds, 0.4% hits. P00519+Q13671. AID 588664. inhibition, % at 7.35 µM. TR-FRET Rin1/Abl binding, biochemical; in the data active means inhibition above about 5%, passing the limit was not always enough
SR-BI HDL uptake – blocks mouse SR-BI lipid uptake from DiI-HDL; Q61009; ldlA[mSR-BI] CHO cells, DiI-HDL uptake fluorescence, 3 h; inhibition, % at 12.5 µM; 320,000 compounds, 0.96% hits; AID 488896;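 active means mean replicate inhibition of at least 70% and a set share of replicates each scoring 70 or more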;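 further: 0% = median of neutral control wells and 100% = median of positive control wells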
Target sequence (Q61009 whole entry, looked up): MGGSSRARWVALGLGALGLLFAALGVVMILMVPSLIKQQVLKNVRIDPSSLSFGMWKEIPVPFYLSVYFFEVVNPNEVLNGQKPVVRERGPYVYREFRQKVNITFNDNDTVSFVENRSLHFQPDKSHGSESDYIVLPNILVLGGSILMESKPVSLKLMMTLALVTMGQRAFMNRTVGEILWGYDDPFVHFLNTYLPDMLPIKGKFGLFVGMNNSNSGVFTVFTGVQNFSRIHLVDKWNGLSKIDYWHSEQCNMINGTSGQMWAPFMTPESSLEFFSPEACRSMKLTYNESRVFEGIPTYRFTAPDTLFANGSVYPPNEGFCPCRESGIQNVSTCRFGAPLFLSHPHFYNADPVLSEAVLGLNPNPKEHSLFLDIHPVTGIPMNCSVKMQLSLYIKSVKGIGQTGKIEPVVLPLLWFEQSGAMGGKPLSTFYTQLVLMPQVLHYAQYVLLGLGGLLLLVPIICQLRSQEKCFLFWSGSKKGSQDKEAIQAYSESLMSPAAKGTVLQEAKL
GRK2 CP1 – confirmation of human GRK2 inhibitors displacing RNA aptamer. shares compounds with GRK2 inh. bead-bound GRK2, FAM-aptamer displacement, flow cytometry. aptamer displacement, % at 10 µM. 2,000 compounds, 4% hits;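 active means aptamer displacement above 40%, near three times the noise of non-fluorescent compounds, on plates passing quality checks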;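 further: negative values mostly reflect intrinsic compound fluorescence rather than true enhancement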
Aptamer quench SP – quenches fluorescent RNA aptamer, GRK2 hit artifact. fluorescence response (% of DMSO), % at 10 µM. shares compounds with GRK2 inh. 2,000 tested, under 10 active. Carboxyfluorescein RNA aptamer on beads, flow cytometry quenching; stronger effect = lower value;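 active means compounds that quench the bead-bound fluorescent RNA probe, cutting fluorescence to under half of the solvent control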;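 further: counterscreen run without GRK2 so only probe quenching by compound is measured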
GRK2 confirm 2 – confirmation of human GRK2 inhibitors binding RNA aptamer site. shares compounds with GRK2 inh. bead-bound GRK2, FAM-aptamer displacement, flow cytometry. inhibition of aptamer binding, % at 10 µM. 360 tested, under 10 active. AID 504782;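 active means inhibition of aptamer binding above 40%, about triple the noise seen with nonglowing compounds, on plates passing quality control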;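 further: negative values mostly come from compounds that fluoresce themselves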
FAM quench SP – aptamer fluorescence quenching in GRK2 counter-screen; shares compounds with GRK2 inh; carboxyfluorescein RNA aptamer beads, flow cytometry quenching; stronger effect = lower value; fluorescence response vs DMSO, % at 10 µM; 360 tested, under 10 active;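 active means response vs DMSO under 50%, meaning signal dropped by over half, treated as fluorescence quencher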;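 further: labelled aptamer on streptavidin beads without GRK2 as a quench counter-screen; 100% = bead fluorescence of DMSO wells and lower means quenching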
Active calls of the source: *; / = no result shown. An excerpt weighted towards active compounds, which were near 1.9% of everything screened.

SMILES | SR-BI DiI-HDL act | GRK2 inh | Rin1 Abl inh | SR-BI HDL uptake | GRK2 CP1 | Aptamer quench SP | others
Cc1noc(C(=O)Nc2cccc(O)c2)c1Cl | 10.1 | 0.0 | -5.1 | -10.1 | / | /
O=C(Cc1cccc(NC(=O)C2CCCN(C(=O)C3CCC3)C2)c1)Nc1cccc(C(=O)N2CCOCC2)c1 (stereo not drawn) | 4.4 | / | 2.1 | -4.4 | / | /
O=C(Nc1ccc2c(c1)OCO2)c1cc(C2CCCCN2C(=O)c2ccc(Cl)cc2)on1 (stereo not drawn) | / | / | -1.1 | / | / | /
COc1ccc(CCNC(=O)CSc2ccc3nnc(CCNC(=O)c4ccc(C)cc4)n3n2)cc1OC | 2.6 | 61.0* | -0.8 | -2.6 | / | / | GRK2 confirm 2=-10.4;FAM quench SP=99.0
OC[C@@H]1CN(Cc2ccccc2)C[C@H](n2cnc3c(NCc4ccncc4)ncnc32)O1 | / | / | -1.2 | / | / | /
COc1ccc(NC(=O)Nc2sc(=S)n(C)c2C)cc1 | -5.9 | 98.0* | -3.9 | 5.9 | -3.2 | 95.7
COCc1nnc(NC(=O)CCS(=O)(=O)c2ccccc2)s1 | 11.5 | 6.0 | 0.3 | -11.5 | 6.8 | 98.4
CCc1nc2c(OCc3cccc(OC)c3)cccn2c1N(C)C(=O)c1ccc(OC)cc1 | / | / | -1.9 | / | / | /
CC1CCc2c(sc(NC(=O)c3ccc(-c4ccccc4[N+](=O)[O-])o3)c2C#N)C1 (stereo not drawn) | -90.4 | 73.0* | 3.8 | 90.4* | 2.9 | 94.2
O=C(O)CC(NC(=O)c1cccc([N+](=O)[O-])c1)c1ccc2c(c1)OCO2 (stereo not drawn) | 7.0 | 7.0 | 1.7 | -7.0 | / | /
CC1=C(C(=O)N(C(C)C)C(C)C)CC(CC(=O)NCCN2CCOCC2)C(=O)N1Cc1ccc(C(C)(C)C)cc1 (stereo not drawn) | / | / | 3.2 | / | / | /
C=CCSC1=C(C#N)C(c2ccccc2OC)CC(=O)N1 (stereo not drawn) | -1.1 | 1.0 | 1.8 | 1.1 | / | /
COc1ccc(CCNC(=O)Cn2cnc3sc(C)c(-c4ccc(F)cc4)c3c2=O)cc1OC | -35.6 | 0.0 | 0.0 | 35.6 | / | /
N#Cc1c(NC(=O)c2ccc(-c3ccccc3[N+](=O)[O-])o2)sc2c1CCCC2 | -60.4 | 2.0 | 1.8 | 60.4 | / | /
COc1cc(OC)c(OC)cc1/C=N/Nc1nc2ccccc2[nH]1 | -9.4 | 7.0 | -5.2 | 9.4 | / | /
O=C(NN1CCOCC1)c1cc(-c2ccccc2)nc2ccccc12 | 1.1 | 71.0* | -1.6 | -1.1 | 1.2 | 98.3
COc1ccc(-c2cc(C(=O)NCc3ccc(Cl)cc3)no2)cc1OC | -9.0 | 38.0 | 0.6 | 9.0 | -0.5 | 192.3
CCN(CC)c1ccc(NC(=O)c2cc3c(OC)cccc3[nH]2)cc1 | -14.6 | 12.0 | -0.9 | 14.6 | 1.0 | 93.7
COc1ccc(OC)c(/C=N/NC(=O)c2cc[n+](Cc3ccccc3)cc2)c1 | 22.5 | 1.0 | -2.5 | -22.5 | / | /
Cc1ccc(S(=O)(=O)c2nc(S(C)(=O)=O)sc2N2CCC3(CC2)OCCO3)cc1 | 0.3 | 52.0* | 3.6 | -0.3 | / | / | GRK2 confirm 2=-0.9;FAM quench SP=100.0
N/C(=N\OC(=O)c1ccccc1)C(Cc1ccccc1)C(=O)NOC(=O)c1ccccc1 (stereo not drawn) | 8.0 | / | 4.3 | -8.0 | / | /
COc1ccccc1CC1CC(=O)N(c2ccc([N+](=O)[O-])cc2)C1=O (stereo not drawn) | / | / | -0.1 | / | / | /
COc1cc(CN(C)Cc2cc(=O)oc3cc(C)c(Cl)cc23)ccc1OC(F)F | -8.5 | 0.0 | 0.7 | 8.5 | / | /
Nc1ccc2c(c1)C(=O)c1ccccc1-2 | 14.2 | 2.0 | -12.1 | -14.2 | / | /
Cc1ccc2c(CC(=O)OCC(=O)N(CC(C)C)c3c(N)n(Cc4ccccc4)c(=O)[nH]c3=O)coc2c1 | -9.5 | 83.0* | 2.8 | 9.5 | -0.3 | 113.9
SMILES | SR-BI DiI-HDL act | GRK2 inh | Rin1 Abl inh | SR-BI HDL uptake | GRK2 CP1 | Aptamer quench SP | others
CCN(CC(=O)NCc1cccs1)C(=O)c1cccc(S(=O)(=O)NC)c1 | -1.2 | 48.0* | 1.7 | 1.2 | -3.3 | 96.5
CCN(CC)S(=O)(=O)c1ccc(N2CCOCC2)c(NC(=O)CC23CC4CC(CC(Br)(C4)C2)C3)c1 | 12.1 | 100.0* | 0.4 | -12.1 | / | / | GRK2 confirm 2=0.2;FAM quench SP=96.0
O=C(Nc1ccccn1)Nc1ccccc1[N+](=O)[O-] | -6.2 | 13.0 | 4.5 | 6.2 | 0.3 | 102.9
Cc1ccccc1C(=O)Nc1cccc(-c2ccc(N3CCOCC3)nn2)c1 | -38.0 | 1.0 | -1.0 | 38.0 | -2.5 | 96.3
COc1ccccc1N1CCN(/N=C/c2ccc(Cl)c([N+](=O)[O-])c2)CC1 | -20.6 | 100.0* | -2.1 | 20.6 | 0.6 | 98.4
Cc1cc(=O)[nH]c(N/N=C/C2=C(N3CCOCC3)C(=C\c3ccc(Cl)cc3)/CC2)n1 | -60.0 | 2.0 | 1.0 | 60.0 | / | /
Cc1cc(NC(=O)CSc2nc(-c3cccs3)cc(C(F)(F)F)n2)no1 | -63.5 | 45.0* | 4.6 | 63.5 | 0.6 | 92.4
O=C(Nc1cccc2ccccc12)c1csc([C@@H]2O[C@H](CO)[C@H](O)[C@H](O)[C@H]2O)n1 | / | / | -3.6 | / | / | /
CN(C)C(=O)N1CCc2ccc([N+](=O)[O-])cc21 | / | / | -3.1 | / | / | /
CCCCCC/C=C/c1ccc([C@H]2[C@H]3C=CC[C@@H](C)[C@@H]3C(=O)N2Cc2ccccc2)c(F)c1 | 6.1 | 1.0 | 5.1 | -6.1 | 3.4 | 93.8
O=C(C1COc2ccccc2O1)N1CCN(c2ccc([N+](=O)[O-])cc2)CC1 (stereo not drawn) | -46.7 | 98.0* | 0.1 | 46.7 | -2.1 | 98.2
CCN(C(=O)COC(=O)Cc1coc2cc(C)ccc12)c1c(N)n(Cc2ccccc2)c(=O)[nH]c1=O | -1.2 | 4.0 | -0.6 | 1.2 | / | /
COc1ccc(OCc2cc(C(=O)NCCN3CCCc4ccccc43)no2)c(Cl)c1 | -56.5 | 0.0 | 0.9 | 56.5 | / | /
C[C@@H]1NC(=O)OC1c1ccco1 (stereo partly drawn) | 25.0 | 76.0* | 2.6 | -25.0 | 4.9 | 99.5
CCOC(=O)C(CCc1ccccn1)c1ccccc1 (stereo not drawn) | 8.5 | / | 4.7 | -8.5 | / | /
CC(=O)Nc1c(C#N)c(-c2ccccc2)c(C#N)c(=O)n1-c1ccc(C)cc1 | / | / | -1.7 | / | / | /
O=C(Nc1nc(-c2cccs2)cs1)c1ccc(S(=O)(=O)N2CCCC2)cc1 | -19.7 | 19.0 | 4.2 | 19.7 | -1.2 | 98.7
O=C(c1cccc(S(=O)(=O)N2CCN(c3ccc(F)cc3)CC2)c1)N1CCCC(C(F)(F)F)C1 (stereo not drawn) | -9.4 | 1.0 | -3.7 | 9.4 | / | /
O=C(NCC1CCCCC1)c1csc([C@@H]2O[C@H](CO)[C@H](O)[C@H](O)[C@H]2O)n1 | / | / | -1.1 | / | / | /
O=C(Nc1ccc(Cl)cn1)c1ccc(-c2cc(Cl)ccc2Cl)o1 | 6.5 | 42.0* | -0.5 | -6.5 | / | / | GRK2 confirm 2=-25.5;FAM quench SP=100.0
Cc1ccc(S(=O)(=O)Nc2ccccc2N2CCCCC2)cc1 | 15.8 | 1.0 | -0.9 | -15.8 | / | /
